We go through 6 compounds from PubChem BioAssay.

The target of test [1] is Pantothenate synthetase (Mycobacterium tuberculosis (strain ATCC 25618 / H37Rv)) (UniProt P9WIL5). Kind of test: Recombinant Mtb pantothenate synthetase (PanC) inhibitors, coupled enzyme, confirmatory (AID 375; call rule not given here;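 further: 0% = full reaction with vehicle and 100% = no enzyme background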). The note with it: coupled enzyme assay; at 10 µM, stronger effect = higher value.
Test [2] is described as follows: reducers of endogenous Her2 protein level, primary screen, SKBR3 breast tumor cells, AlphaScreen, ATP viability (AID 461;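 active means Her2 level under about 52% in both replicate screens, with viability over 70% of control, limit read from the data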;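 on Her2 level: lower value means less Her2 protein in the cells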;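 on viability: percent of carrier control wells set as 100% viability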). The following applies: 18-24 h, measured here: SKBR3 viability, ATP luminescence, at 10 µM.
Test [3] concerns the target Receptor tyrosine-protein kinase erbB-2 (Homo sapiens) (UniProt P04626). The test is described as above. The following applies: 18-24 h, at 10 µM, stronger effect = lower value.
A short description of test [4]: SK-BR-3 cell growth inhibitors, pilot screen, 24 h, human (AID 572;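 active means viability at or below 10% of carrier control in both of two separate runs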;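 further: compound exposure lasted between 18 and 24 h rather than exactly 24 h; 100% = carrier-treated control wells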). The note with it: SK-BR-3 viability, CellTiter-Glo luminescence, at 10 µM, stronger effect = lower value.
Test [5] is described as follows: HUVEC growth inhibition – cell-based, human, primary screen (AID 575;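 active means viability at or below 30% in both replicate assays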;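 further: 100% = median of untreated cell wells with 0.1% DMSO on each plate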). The note with it: HUVEC proliferation, CellTiter-Glo luminescence, 72 h; at 10 µM; stronger effect = lower value. In short, it runs like this: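 Test system: primary human umbilical vein endothelial cells; medium: endothelial basal medium with 2% FBS plus growth supplements; dosing: 10 µM compound only; times: 72 h treatment at 37 °C; signal: CTG luminescence; read-out: % viability relative to median vehicle-well signal on each plate; control set: vehicle and MePR control wells; plate: 384-well, collagen-coated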

Test [6] in a line: growth inhibitors of H69AR lung tumor, primary screen, human, duplicate replicates (AID 580;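 active means viability at or under a set limit in both replicates, limit being median viability minus 3 SD, cut at about 48% in these data, passing the limit was not always enough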;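 further: 100% = mean luminescence of untreated wells and 0% = no signal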). The following applies: H69AR lung tumor cells viability, ATP luminescence, 72 h; at 10 µM; stronger effect = lower value.
Test [7] in a line: reversal of MRP1-mediated doxorubicin resistance, pilot screen, H69AR cells, doxorubicin co-treatment (AID 601). The note with it: CellTiter-Glo, 72 h, at 10 µM; for differential viability (reversal): stronger effect = higher value.
A short description of test [8]: 384-well plate pilot, post-Golgi transport modulator project, inhibition of yeast transport mutant growth (AID 636; in the data active means inhibition above about 31%). The note with it: absorbance 615 nm, about 18 h, stronger effect = higher value.
The nature of test [9]: growth suppression of yeast trafficking mutant, preliminary HTS, modulators of trafficking downstream of Golgi apparatus project, 1536-format plate, OD 615 nm (AID 637; in the data active means inhibition above about 30%). The following applies: yeast transport mutant growth, absorbance 615 nm, 18 h; stronger effect = higher value.
Setting [10] is: H69AR cells + 2 uM doxorubicin, measured here: viability with 2 uM doxorubicin, stronger effect = lower value.
The mark [11] stands for this setting: H69AR cells, compound alone cytotoxicity.

Activity calls are given as the source filed them.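 How the source made its calls, unless noted: active means viability loss from added drug above about 55%, and viability with drug at most 40%, in both replicates (limit read from the data, passing the limit was not always enough); inconclusive means both conditions met in only one replicate; inactive means neither replicate meets both conditions.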

Receptor tyrosine-protein kinase erbB-2 (Homo sapiens), sequence (P04626 whole entry, looked up): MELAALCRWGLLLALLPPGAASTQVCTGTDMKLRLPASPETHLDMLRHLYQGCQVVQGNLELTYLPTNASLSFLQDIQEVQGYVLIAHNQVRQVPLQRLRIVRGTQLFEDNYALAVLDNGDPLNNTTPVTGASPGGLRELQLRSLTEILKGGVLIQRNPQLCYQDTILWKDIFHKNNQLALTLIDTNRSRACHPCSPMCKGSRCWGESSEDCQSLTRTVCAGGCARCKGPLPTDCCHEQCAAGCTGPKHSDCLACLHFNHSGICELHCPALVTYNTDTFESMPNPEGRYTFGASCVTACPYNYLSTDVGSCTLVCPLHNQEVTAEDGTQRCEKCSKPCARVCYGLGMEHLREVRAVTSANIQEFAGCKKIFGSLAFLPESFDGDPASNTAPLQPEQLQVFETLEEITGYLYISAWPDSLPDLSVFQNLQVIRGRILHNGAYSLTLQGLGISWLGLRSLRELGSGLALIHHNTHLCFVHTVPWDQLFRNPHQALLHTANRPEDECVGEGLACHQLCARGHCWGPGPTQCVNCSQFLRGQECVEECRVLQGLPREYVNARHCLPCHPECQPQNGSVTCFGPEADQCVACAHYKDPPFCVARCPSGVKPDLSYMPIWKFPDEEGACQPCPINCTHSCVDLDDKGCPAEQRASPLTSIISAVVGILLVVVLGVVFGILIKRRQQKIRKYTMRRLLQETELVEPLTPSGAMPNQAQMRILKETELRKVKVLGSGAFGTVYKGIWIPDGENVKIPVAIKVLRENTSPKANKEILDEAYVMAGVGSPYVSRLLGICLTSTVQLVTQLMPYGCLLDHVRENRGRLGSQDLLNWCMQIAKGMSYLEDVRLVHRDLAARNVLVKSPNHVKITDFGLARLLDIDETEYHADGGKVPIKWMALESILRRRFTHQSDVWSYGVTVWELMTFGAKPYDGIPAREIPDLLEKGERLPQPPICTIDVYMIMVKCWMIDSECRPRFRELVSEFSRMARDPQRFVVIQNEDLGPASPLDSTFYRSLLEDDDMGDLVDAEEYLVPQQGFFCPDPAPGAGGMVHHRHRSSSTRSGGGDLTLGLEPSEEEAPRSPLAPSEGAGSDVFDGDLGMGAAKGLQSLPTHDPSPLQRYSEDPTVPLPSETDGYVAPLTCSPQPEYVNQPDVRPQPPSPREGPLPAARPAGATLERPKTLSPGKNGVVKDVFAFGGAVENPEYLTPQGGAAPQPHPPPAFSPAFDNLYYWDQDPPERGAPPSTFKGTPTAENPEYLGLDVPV
Pantothenate synthetase (Mycobacterium tuberculosis (strain ATCC 25618 / H37Rv)), sequence (P9WIL5 whole entry, looked up): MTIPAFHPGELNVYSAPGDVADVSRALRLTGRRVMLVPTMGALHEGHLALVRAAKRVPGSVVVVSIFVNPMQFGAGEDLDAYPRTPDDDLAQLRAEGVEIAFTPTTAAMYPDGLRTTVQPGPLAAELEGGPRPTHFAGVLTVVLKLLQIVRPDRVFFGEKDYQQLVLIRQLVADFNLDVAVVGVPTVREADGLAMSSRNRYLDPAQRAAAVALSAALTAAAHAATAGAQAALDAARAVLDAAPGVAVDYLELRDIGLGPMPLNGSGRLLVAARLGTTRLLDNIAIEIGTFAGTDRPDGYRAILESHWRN

`O=c1[nH]c(=O)n(CCc2ccc(F)cc2)c(O)c1C=NCCCn1ccnc1`: the values for the inhibition in [1], in [8] and in test [9] were 0% (inactive), -4.8% (inactive) and 3.28% (inactive), respectively. In addition, the viability in test [2] was 114%; in test [4], 114% (inactive); in test [5] it was 99.5% (inactive); in test [6], 102% (inactive); in test [7] (setting [10]) it was 86.8%; in test [7] (setting [11]) it was 102%. Moreover, the Her2 level in test [3] is 84% (inactive). Also, in test [7] (H69AR cells + 2 uM doxorubicin), the differential viability (reversal) is 15.3% (inactive).

Turning to `COc1ccc(C2NCc3ccc4c(c3-n3cccc32)OCO4)cc1O` (configuration not stated), the inhibition was 0% (inactive) in test [1], -5.79% (inactive) in [8] and -5.56% (inactive) in test [9]. Further, the viability in test [2] is 110%; in test [4], 110% (inactive); in [5], 40.7% (inactive); in test [6], 25.5% (active); in [7] (setting [10]), 67%; in [7] (setting [11]) it was 25.5%. Further, the Her2 level in test [3] is 73% (inactive). Also, in [7] (H69AR cells + 2 uM doxorubicin), the differential viability (reversal) is -41.5% (inactive).

As for `COc1ccc(N2CCN(CCCN)CC2)cc1`, the inhibition in test [1] was 0% (inactive); in test [8], -0.91% (inactive); in [9] it was -1.27% (inactive). Also, the viability is 94.5% in test [2]; 94.5% (inactive) in [4]; 72.6% (inactive) in [5]; 81.5% (inactive) in test [6]; 77.7% in test [7] (setting [10]); 81.5% in test [7] (setting [11]). The Her2 level in test [3] was 88% (inactive). In [7] (H69AR cells + 2 uM doxorubicin), the differential viability (reversal) was 3.81% (inactive).

On to `CCN1CCN(Cc2cc(Br)cc(OC)c2O)CC1`, for which the inhibition in [1] is 7% (inactive); in test [8] it was -3.2% (inactive); in [9], -6.19% (inactive). In addition, the viability in [2] is 93.5%; in [4] it was 93.5% (inactive); in test [5], 110% (inactive); in [6] it was 94.2% (inactive); in [7] (setting [10]), 97.1%; in [7] (setting [11]), 94.2%. In addition, the Her2 level in test [3] is 114% (inactive). For the same compound, the differential viability (reversal) in test [7] (H69AR cells + 2 uM doxorubicin) was -2.88% (inactive).

Regarding `CN1CCN(C(=O)OC2c3nccnc3C(=O)N2c2ccc(Cl)cn2)CC1` (configuration not stated), the inhibition in test [1] is 8% (inactive). In addition, the viability in test [2] was 91.5%; in test [4], 91.5% (inactive); in [5], 106% (inactive); in test [6], 94.1% (inactive); in test [7] (setting [10]), 98.1%; in test [7] (setting [11]), 94.1%. Besides, the Her2 level in test [3] is 108% (inactive). Besides, the differential viability (reversal) in test [7] (H69AR cells + 2 uM doxorubicin) was -3.97% (inactive).

As for `O=C(CCCN1CCC2(CC1)C(=O)NCN2c1ccccc1)c1ccc(F)cc1`, in [1], the inhibition was 1% (inactive). The viability in test [2] was 98%; in [4] it was 98% (inactive); in test [5], 96.2% (inactive); in test [6], 87.8% (inactive); in [7] (setting [10]), 97%; in test [7] (setting [11]), 87.8%. For the same compound, the Her2 level in test [3] was 65% (inactive). The differential viability (reversal) in test [7] (H69AR cells + 2 uM doxorubicin) is -9.21% (inactive).
